Measurements from ChEMBL document CHEMBL3286366, “Identification of malic enzyme mutants depending on 1,2,3-triazole moiety-containing nicotinamide adenine dinucleotide analogs” (Bioorg Med Chem Lett, 2014).
Values belong to the molecule of their own block, whether it stands above or below them.

Experiments:
Escherichia coli K-12 [1] = test: Ratio of Kcat to Km for purified recombinant Escherichia coli K-12 malic enzyme L310K/L404S mutant at 0.2 mM by Lineweaver-Burk plot method in presence of L-malate MnCl2
Escherichia coli K-12 [2] = test: Activity of purified recombinant Escherichia coli K-12 malic enzyme L310K/L404S mutant at 0.2 mM by Lineweaver-Burk plot method in presence of L-malate MnCl2
Escherichia coli K-12 [3] = test: Activity of purified recombinant Escherichia coli K-12 malic enzyme L310K/Q401R mutant at 0.2 mM by UV-vis spectrophotometry in presence of L-malate MnCl2
Summary of the method: (§1)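 Screening of malic enzyme mutants with 1,2,3-triazole-containing NAD analogs as cofactor. Each analog was present at 0.2 mM, and the read-out was specific activity.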

Escherichia coli K-12 [4] = test: Activity of purified recombinant Escherichia coli K-12 malic enzyme L310R/Q401V mutant at 0.2 mM by UV-vis spectrophotometry in presence of L-malate MnCl2; summary of the method: as §1
Escherichia coli K-12 [5] = test: Activity of purified recombinant Escherichia coli K-12 malic enzyme L310K/L404S mutant at 0.2 mM by UV-vis spectrophotometry in presence of L-malate MnCl2; summary of the method: as §1
Escherichia coli K-12 [6] = test: Activity of purified recombinant Escherichia coli K-12 malic enzyme L310R/Q401N mutant at 0.2 mM by UV-vis spectrophotometry in presence of L-malate MnCl2; summary of the method: as §1
Escherichia coli K-12 [7] = test: Activity of purified recombinant Escherichia coli K-12 malic enzyme L310R/L404C mutant at 0.2 mM by UV-vis spectrophotometry in presence of L-malate MnCl2; summary of the method: as §1
Escherichia coli K-12 [8] = test: Activity of purified recombinant Escherichia coli K-12 malic enzyme L310R/L404N mutant at 0.2 mM by UV-vis spectrophotometry in presence of L-malate MnCl2; summary of the method: as §1
Escherichia coli K-12 [9] = test: Activity of purified recombinant Escherichia coli K-12 malic enzyme L310R/Q401S mutant at 0.2 mM by UV-vis spectrophotometry in presence of L-malate MnCl2; summary of the method: as §1
Escherichia coli K-12 [10] = test: Activity of purified recombinant Escherichia coli K-12 malic enzyme L310R/Q401I mutant at 0.2 mM by UV-vis spectrophotometry in presence of L-malate MnCl2; summary of the method: as §1
[11] = compound: NC(=O)c1ccc[n+]([C@@H]2O[C@H](COP(=O)([O-])OP(=O)(O)OC[C@@H]3O[C@H](n4cc(-c5ccccc5)nn4)[C@@H](O)[C@H]3O)[C@@H](O)[C@H]2O)c1; test: (§2) Ratio of Kcat to Km for purified recombinant Escherichia coli K-12 malic enzyme at 0.2 mM by Lineweaver-Burk plot method in presence of L-malate MnCl2
[12] = compound: NC(=O)c1ccc[n+]([C@@H]2O[C@H](COP(=O)([O-])OP(=O)(O)OC[C@@H]3O[C@H](n4cnc5c(N)ncnc54)[C@@H](O)[C@H]3O)[C@@H](O)[C@H]2O)c1; test: as §2
[13] = compound: Cc1ccccc1-c1cn([C@H]2O[C@@H](COP(=O)(O)OP(=O)([O-])OC[C@H]3O[C@@H]([n+]4cccc(C(N)=O)c4)[C@H](O)[C@@H]3O)[C@H](O)[C@@H]2O)nn1; test: as §2
[14] = compound: NC(=O)c1ccc[n+]([C@@H]2O[C@H](COP(=O)([O-])OP(=O)(O)OC[C@@H]3O[C@H](n4cc(-c5cccc6ccccc56)nn4)[C@@H](O)[C@H]3O)[C@@H](O)[C@H]2O)c1; test: as §2
[15] = compound: NC(=O)c1ccc[n+]([C@@H]2O[C@H](COP(=O)([O-])OP(=O)(O)OC[C@@H]3O[C@H](n4cc(-c5ccccc5)nn4)[C@@H](O)[C@H]3O)[C@@H](O)[C@H]2O)c1; test: (§3) Activity of purified recombinant Escherichia coli K-12 malic enzyme at 0.2 mM by Lineweaver-Burk plot method in presence of L-malate MnCl2
[16] = compound: NC(=O)c1ccc[n+]([C@@H]2O[C@H](COP(=O)([O-])OP(=O)(O)OC[C@@H]3O[C@H](n4cnc5c(N)ncnc54)[C@@H](O)[C@H]3O)[C@@H](O)[C@H]2O)c1; test: as §3
[17] = compound: Cc1ccccc1-c1cn([C@H]2O[C@@H](COP(=O)(O)OP(=O)([O-])OC[C@H]3O[C@@H]([n+]4cccc(C(N)=O)c4)[C@H](O)[C@@H]3O)[C@H](O)[C@@H]2O)nn1; test: as §3
[18] = compound: NC(=O)c1ccc[n+]([C@@H]2O[C@H](COP(=O)([O-])OP(=O)(O)OC[C@@H]3O[C@H](n4cc(-c5cccc6ccccc56)nn4)[C@@H](O)[C@H]3O)[C@@H](O)[C@H]2O)c1; test: as §3

kcat/Km (Escherichia coli K-12 [1]): 78800 M⁻¹ s⁻¹
Km (Escherichia coli K-12 [2]): 1100 µM
kcat (Escherichia coli K-12 [2]): 86.7 s⁻¹
Molecule: Cc1ccccc1-c1cn([C@H]2O[C@@H](COP(=O)(O)OP(=O)([O-])OC[C@H]3O[C@@H]([n+]4cccc(C(N)=O)c4)[C@H](O)[C@@H]3O)[C@H](O)[C@@H]2O)nn1

Activity (Escherichia coli K-12 [3]): 2.1 U/mg
Activity (Escherichia coli K-12 [5]): 0.17 U/mg
Molecule: NC(=O)c1ccc[n+]([C@@H]2O[C@H](COP(=O)([O-])OP(=O)(O)OC[C@@H]3O[C@H](n4cc(C(=O)O)nn4)[C@@H](O)[C@H]3O)[C@@H](O)[C@H]2O)c1

kcat/Km (Escherichia coli K-12 [1]): 6700 M⁻¹ s⁻¹
Km (Escherichia coli K-12 [2]): 2500 µM
kcat (Escherichia coli K-12 [2]): 16.4 s⁻¹
Molecule: NC(=O)c1ccc[n+]([C@@H]2O[C@H](COP(=O)([O-])OP(=O)(O)OC[C@@H]3O[C@H](n4cc(-c5ccccc5)nn4)[C@@H](O)[C@H]3O)[C@@H](O)[C@H]2O)c1

The next lines start with the molecule.

Molecule: NC(=O)c1ccc[n+]([C@@H]2O[C@H](COP(=O)([O-])OP(=O)(O)OC[C@@H]3O[C@H](n4cnc5c(N)ncnc54)[C@@H](O)[C@H]3O)[C@@H](O)[C@H]2O)c1
kcat/Km (Escherichia coli K-12 [1]): 8200 M⁻¹ s⁻¹
Km (Escherichia coli K-12 [2]): 4100 µM
kcat (Escherichia coli K-12 [2]): 33.7 s⁻¹

Molecule: NC(=O)c1ccc[n+]([C@@H]2O[C@H](COP(=O)([O-])OP(=O)(O)OC[C@@H]3O[C@H](n4cc(-c5cccc6ccccc56)nn4)[C@@H](O)[C@H]3O)[C@@H](O)[C@H]2O)c1
kcat/Km (Escherichia coli K-12 [1]): 68600 M⁻¹ s⁻¹
Activity (Escherichia coli K-12 [3]): 2.3 U/mg
Activity (Escherichia coli K-12 [4]): 0.53 U/mg
Activity (Escherichia coli K-12 [5]): 10.5 U/mg
Activity (Escherichia coli K-12 [6]): 0.32 U/mg
Km (Escherichia coli K-12 [2]): 1000 µM
kcat (Escherichia coli K-12 [2]): 68.6 s⁻¹
Activity (Escherichia coli K-12 [7]): 0.36 U/mg
Activity (Escherichia coli K-12 [8]): 0.47 U/mg

Molecule: COc1ccc(-c2cn([C@H]3O[C@@H](COP(=O)(O)OP(=O)([O-])OC[C@H]4O[C@@H]([n+]5cccc(C(N)=O)c5)[C@H](O)[C@@H]4O)[C@H](O)[C@@H]3O)nn2)cc1
Activity (Escherichia coli K-12 [9]): 0.43 U/mg
Activity (Escherichia coli K-12 [10]): 0.98 U/mg
Activity (Escherichia coli K-12 [3]): 4.3 U/mg
Activity (Escherichia coli K-12 [5]): 1.6 U/mg
Activity (Escherichia coli K-12 [6]): 0.43 U/mg
Activity (Escherichia coli K-12 [7]): 0.51 U/mg
Activity (Escherichia coli K-12 [8]): 0.51 U/mg

B1: NAD-dependent malic enzyme (Escherichia coli (strain K12)), P26616 (protein)
chain: MEPKTKKQRSLYIPYAGPVLLEFPLLNKGSAFSMEERRNFNLLGLLPEVVETIEEQAERAWIQYQGFKTEIDKHIYLRNIQDTNETLFYRLVNNHLDEMMPVIYTPTVGAACERFSEIYRRSRGVFISYQNRHNMDDILQNVPNHNIKVIVVTDGERILGLGDQGIGGMGIPIGKLSLYTACGGISPAYTLPVVLDVGTNNQQLLNDPLYMGWRNPRITDDEYYEFVDEFIQAVKQRWPDVLLQFEDFAQKNAMPLLNRYRNEICSFNDDIQGTAAVTVGTLIAASRAAGGQLSEKKIVFLGAGSAGCGIAEMIISQTQREGLSEEAARQKVFMVDRFGLLTDKMPNLLPFQTKLVQKRENLSDWDTDSDVLSLLDVVRNVKPDILIGVSGQTGLFTEEIIREMHKHCPRPIVMPLSNPTSRVEATPQDIIAWTEGNALVATGSPFNPVVWKDKIYPIAQCNNAFIFPGIGLGVIASGASRITDEMLMSASETLAQYSPLVLNGEGMVLPELKDIQKVSRAIAFAVGKMAQQQGVAVKTSAEALQQAIDDNFWQAEYRDYRRTSI
kcat/Km [11]: 2600 M⁻¹ s⁻¹
kcat/Km [12]: 369000 M⁻¹ s⁻¹
kcat/Km [13]: 6300 M⁻¹ s⁻¹
kcat/Km [14]: 2600 M⁻¹ s⁻¹
Km [15]: 2900 µM
kcat [15]: 7.5 s⁻¹
Km [16]: 280 µM
kcat [16]: 103 s⁻¹
Km [17]: 1600 µM
kcat [17]: 10 s⁻¹
Km [18]: 1800 µM
kcat [18]: 4.6 s⁻¹
